Source: PubChem BioAssay
A selection: hits, their analogues and other compounds. The true share with any hit is near 2.7%.
Yeast lifespan up = yeast lifespan extension | S. cerevisiae growth with nicotinamide, OD615; deaD strain in restrictive glucose medium | inhibition of the nicotinamide effect, % at 10 µM | actives 0.68% (n = 130,000);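 active = inhibition above a set limit, placed 3 SD over the median of all compounds, cut at about 26% in these data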
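System: DeaD-strain S. cerevisiae / Buffer or medium: CSMM-D, restrictive glucose (dextrose) synthetic minimal medium / Probe or stimulus: nicotinamide, 1.5 mM, co-present with compound / Compound: one concentration, 10 µM, DMSO 0.25% / Incubation: 48 h compound exposure at 30 °C, humidified / Technique: optical density (absorbance) at 615 nm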
Phagocytosis inh = macrophage phagocytosis inhibition; AID 1029; actives 0.07% (n = 110,000); J774A.1 macrophage IgG-bead phagocytosis, imaging; inhibition, % at 5 µM;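 active = inhibition above the mean of the plate negative controls plus 5 SD, cut at about 13% in these data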;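 also: phagocytic index as fraction of beads internalized from green versus red external bead signal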
RAM network inh = blocks the yeast RAM network | S. cerevisiae dse1pr::URA3 reporter, 5-FOA growth OD615, 2 d; analog-sensitive cbk1-as2 kinase mutant strain | AID 868 | actives 1.8% (n = 190,000) | inhibition, % at 50 µM;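 active = inhibition above a set limit, 3 SD over mean compound inhibition, cut at about 8.4% in these data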;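 also: inhibition rescues growth on 5-FOA so higher OD means more RAM inhibition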
Yeast growth inh = chemicals that inhibit yeast BB579 growth in restrictive medium (lifespan-shortening candidates) | S. cerevisiae BB579 growth, OD615, 48 h | inhibition, % at 10 µM | actives 0.51% (n = 140,000);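 active = inhibition above a set limit, 3 SD over the mean compound inhibition, cut at about 44% in these data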
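System: Saccharomyces cerevisiae DeaD strain BB579, replicative lifespan model yeast | Buffer or medium: Restrictive glucose-based CSMM-D medium | Times: 4 h preincubation and 48 h exposure at 30 °C | Detection: OD615 turbidity measurement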
Numbers stand for hits.

`O=C(/C=C/c1cccc(Cl)c1)NCc1ccccc1` gave RAM network inh inactive.
`CC(Cl)C(=O)NC(=O)NC12CC3CC(CC(C3)C1)C2` (configuration not stated) gave Yeast lifespan up inactive, Phagocytosis inh inactive, RAM network inh inactive and Yeast growth inh inactive.
`Cn1nccc1C(=O)Oc1ccc(/C=N/NC(=O)c2ccccc2O)cc1` gave RAM network inh inactive.
For COc1cc(C2C(C#N)=C(N)OC3=C2C(=O)CCC3)c([N+](=O)[O-])cc1OC (configuration not stated) the results were Yeast lifespan up inactive, Phagocytosis inh inactive, RAM network inh inactive and Yeast growth inh inactive.
For CC(=O)c1ccc(-c2ccc(C(=O)NC3CCCCCC3)o2)cc1 the results were RAM network inh inactive.
`Cc1cccc(Nc2nc(-c3ccccn3)cs2)n1` gave Yeast lifespan up inactive, Phagocytosis inh inactive, RAM network inh inactive and Yeast growth inh 100.
For Cc1ccc(N=Nc2c(=O)[nH]n3c(C)cc(C)nc23)cc1 the results were Yeast lifespan up inactive, RAM network inh inactive and Yeast growth inh inactive.
For Cn1cnnc1SCCCN1C(=O)c2cccc3cccc(c23)C1=O the results were RAM network inh inactive.
`CC(OC(=O)C1=Cc2ccccc2OC1)C(=O)NC(C)(C)C` (configuration not stated) gave RAM network inh inactive.
O=c1cc(NC2CCCCC2)c2ccccc2o1 was read as Yeast lifespan up inactive, Phagocytosis inh inactive, RAM network inh inactive and Yeast growth inh inactive.
For O=[N+]([O-])c1ccc(Cl)c(S(=O)(=O)N2CCCCCC2)c1 the results were Yeast lifespan up inactive, Phagocytosis inh inactive, RAM network inh inactive and Yeast growth inh 57.
Screening C/C(=N\Nc1ccc(Cl)c(Cl)c1)c1ccc(-n2ccnc2)cc1 returned Yeast lifespan up inactive, Phagocytosis inh inactive, RAM network inh inactive and Yeast growth inh 95.
Screening O=C(N=Nc1ccc(NOC(=O)c2ccccc2Br)cc1)c1ccccc1O returned RAM network inh 11.
Screening Cc1ccc(COc2ccc(Br)cc2/C=N/O)cc1 returned Yeast lifespan up inactive, Phagocytosis inh inactive, RAM network inh inactive and Yeast growth inh 89.
`COC(=O)c1cc(=O)n(CCc2ccc(OC)cc2)c(=Nc2ccc(F)c(Cl)c2)s1` gave Yeast lifespan up inactive, RAM network inh 9.5 and Yeast growth inh inactive.
For N#Cc1ccccc1Sc1ccccc1C(=O)OCC(N)=O the results were RAM network inh inactive.
O=C(O)c1ccccc1-c1nc2ccccc2[nH]1 was read as RAM network inh inactive.
Screening CCCCn1ccnc1C(=O)c1cccc(S(=O)(=O)N2CC(C)CC(C)C2)c1 (configuration not stated) returned Yeast lifespan up inactive, Phagocytosis inh inactive, RAM network inh 8.7 and Yeast growth inh inactive.
COC(=O)c1ccc(OC(C)C(=O)c2ccc(C)cc2)cc1 (configuration not stated) was read as Yeast lifespan up inactive, Phagocytosis inh inactive, RAM network inh inactive and Yeast growth inh inactive.
Screening CN(C)c1ccc(/C=C(/C(=O)c2ccc(Cl)cc2Cl)n2cncn2)cc1 returned Yeast lifespan up inactive, Phagocytosis inh inactive, RAM network inh inactive and Yeast growth inh inactive.
For CCOc1cc(C(=O)N(C)Cc2cc3ccccc3[nH]c2=O)cc(OCC)c1OCC the results were Yeast lifespan up inactive, Phagocytosis inh inactive, RAM network inh 8.8 and Yeast growth inh inactive.
Screening Cc1c(OCc2ccc(C(=O)O)o2)ccc2c3c(c(=O)oc12)CCC3 returned Yeast lifespan up inactive, Phagocytosis inh inactive, RAM network inh 9.4 and Yeast growth inh inactive.
For O=P(CO)(Cc1ccccc1)Cc1ccccc1 the results were Yeast lifespan up 55, Phagocytosis inh inactive, RAM network inh inactive and Yeast growth inh inactive.
Cc1nn(C)c(Cl)c1C(=O)NCC(=O)Nc1ccc(C(C)C)cc1 was read as RAM network inh inactive.
`Cc1[nH]nc(-c2ccc(O)cc2O)c1-c1ccc(Cl)cc1` gave Yeast lifespan up inactive, RAM network inh inactive and Yeast growth inh inactive.
Screening Cc1c(Cl)c([N+](=O)[O-])nn1CCCC(=O)Nc1c(Cl)cccc1Cl returned Yeast lifespan up inactive, Phagocytosis inh inactive, RAM network inh 9.9 and Yeast growth inh inactive.
Screening COc1ccc(NC(=O)Cn2nnc(-c3ccccc3NS(=O)(=O)c3ccc(OC)cc3)n2)cc1 returned Yeast lifespan up inactive, Phagocytosis inh inactive, RAM network inh 9.5 and Yeast growth inh inactive.
Screening CCOC(=O)C(C)Sc1nc(-c2ccc(OC)cc2)nc2c1c(=O)n(C)c(=O)n2C (configuration not stated) returned Phagocytosis inh inactive.
`COc1cc([N+](=O)[O-])ccc1NC(=O)CCCOc1cc(C)ccc1C` gave Yeast lifespan up inactive, Phagocytosis inh inactive, RAM network inh 9.9 and Yeast growth inh inactive.
`C=C(C(=O)c1ccccc1)C(CC(=O)c1ccccc1)c1ccccc1` (configuration not stated) gave Yeast lifespan up 38.8, Phagocytosis inh inactive, RAM network inh inactive and Yeast growth inh inactive.
Screening O=c1c2c3n(c(=S)nc2[nH]n1-c1ccccc1)CCCCC3 returned Yeast lifespan up inactive, Phagocytosis inh inactive, RAM network inh inactive and Yeast growth inh inactive.
`CC(C)OC(=O)c1cn(-c2ccccc2)nc1-c1ccc2c(c1)OCCO2` gave Yeast lifespan up inactive, Phagocytosis inh inactive, RAM network inh 11 and Yeast growth inh inactive.
`COc1ccccc1N1CCN(S(=O)(=O)c2ccc(Cl)s2)CC1` gave Yeast lifespan up inactive, Phagocytosis inh inactive, RAM network inh inactive and Yeast growth inh inactive.
Screening C/C(N)=C(/C#N)C(=O)CSc1nc2ccccc2c(=O)n1-c1ccc(C)cc1 returned Yeast lifespan up inactive, Phagocytosis inh inactive, RAM network inh inactive and Yeast growth inh inactive.
`O=C(NCCOC12CC3CC(CC(C3)C1)C2)c1cccc(Br)c1` gave Yeast lifespan up inactive, RAM network inh inactive and Yeast growth inh inactive.
For C#CCn1c(=NC(=O)c2cc(-c3cccs3)nc3ccccc23)sc2cc(S(N)(=O)=O)ccc21 the results were Yeast lifespan up inactive, Phagocytosis inh inactive, RAM network inh 9.7 and Yeast growth inh inactive.
COc1ccc(-n2c(N)c(C(=O)NCc3ccco3)c3nc4ccccc4nc32)cc1OC was read as Yeast lifespan up inactive, Phagocytosis inh inactive, RAM network inh inactive and Yeast growth inh inactive.
`CCc1ccc(CN(C)C(=O)c2cc(COc3c(F)cccc3F)on2)cc1` gave RAM network inh 9.4.
For CCOC(=O)c1c(NC(=O)COC(=O)c2cc(OC)c(OC)cc2[N+](=O)[O-])sc(C)c1C the results were Yeast lifespan up inactive, Phagocytosis inh inactive, RAM network inh 8.6 and Yeast growth inh inactive.
CCOC(=O)c1ccc2c(c1)n(CCO)c(C)[n+]2CC was read as Yeast lifespan up 71.2, Phagocytosis inh inactive, RAM network inh inactive and Yeast growth inh inactive.
`COC(=O)c1ccc(C(=O)OC)c(NC(=O)CSCc2ccccc2Br)c1` gave Yeast lifespan up inactive, Phagocytosis inh inactive, RAM network inh 11 and Yeast growth inh inactive.
Screening Cn1c(=O)[nH]c(=O)c2c1nc(CN1CCN(c3cccc(Cl)c3)CC1)n2CCCc1ccccc1 returned Yeast lifespan up inactive, Phagocytosis inh inactive, RAM network inh 9.5 and Yeast growth inh inactive.
For CC(=O)Nc1ccc(S(=O)(=O)N(C)c2ccccc2)cc1 the results were Yeast lifespan up inactive, Phagocytosis inh inactive, RAM network inh inactive and Yeast growth inh inactive.
`CCCCNC(=O)/C(C#N)=c1\s/c(=C\c2ccccc2OC(F)F)c(=O)n1CCCOC` gave Yeast lifespan up inactive, RAM network inh 9.2 and Yeast growth inh inactive.
